Experimental data taken from ChEMBL document CHEMBL1129669, “Discovery of 1,5-benzodiazepines with peripheral cholecystokinin (CCK-A) receptor agonist activity. 1. Optimization of the agonist "trigger"” (J Med Chem, 1996).
The source made the active and inactive calls. The rule behind the calls is not given here.

Columns and labels:
Cavia porcellus [1] = species: Cavia porcellus; test: (§1) Percent contraction of the guinea pig gall bladder uM; format: functional; parameters: concentration or dose not given beside the values
Procedure, shortened: (§2)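 Isolated guinea pig gallbladder incubated with ligand at 37 °C, 30 µM for 30 min or 1 µM for 60 min. Contraction expressed as percent of the contraction induced by 1 µM CCK-8.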

Cavia porcellus [2] = species: Cavia porcellus; test: Guinea pig gall bladder contraction by the compound at concentration 30 uM in the presence of MK329; format: functional
Procedure, shortened: (§3)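 Isolated guinea pig gallbladder contraction induced by test ligand (30 µM screen), then reversed with MK-329 at 1 µM to confirm a CCK-A receptor-mediated response.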

Cavia porcellus [3] = species: Cavia porcellus; test: Guinea pig gall bladder contraction by the compound at concentration 30 uM in the absence of MK329; format: functional; procedure, shortened: as §2
Cavia porcellus [4] = species: Cavia porcellus; test: Percentage reversal of isolated guinea pig gall bladder contraction by the compound; format: functional; procedure, shortened: as §3
Rattus norvegicus [5] = species: Rattus norvegicus; test: Anorectic potency in rats conditioned to a palatable liquid diet and fasted for 2 hours; format: functional
Rattus norvegicus [6] = test: Maximal response of the rat to anorectic potency 30 min after intraperitoneal administration (1 uM/Kg); format: functional
[7] = target: T1, Gastrin/cholecystokinin type B receptor (Homo sapiens, UniProt P32239); test: Concentration required to displace [125I]Bolton-Hunter CCK-8 from human Cholecystokinin type B receptor expressed in CHO-K1 cells; format: cell-based
T1 sequence (P32239 whole entry): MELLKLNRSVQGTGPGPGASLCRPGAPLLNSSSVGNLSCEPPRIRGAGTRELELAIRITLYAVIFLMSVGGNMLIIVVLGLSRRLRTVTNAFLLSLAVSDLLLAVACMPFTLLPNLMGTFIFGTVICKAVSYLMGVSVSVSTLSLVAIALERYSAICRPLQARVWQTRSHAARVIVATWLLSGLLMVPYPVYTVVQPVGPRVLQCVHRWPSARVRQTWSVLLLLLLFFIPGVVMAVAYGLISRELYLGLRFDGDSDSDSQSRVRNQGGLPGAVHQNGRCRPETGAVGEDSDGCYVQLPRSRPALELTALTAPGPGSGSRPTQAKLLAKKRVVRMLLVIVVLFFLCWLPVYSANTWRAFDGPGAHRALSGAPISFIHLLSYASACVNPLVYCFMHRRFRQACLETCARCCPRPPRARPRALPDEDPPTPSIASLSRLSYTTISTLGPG

[8] = target: T2, Cholecystokinin receptor type A (Homo sapiens, UniProt P32238); test: Concentration required to displace [125I]Bolton-Hunter CCK-8 from human Cholecystokinin type A receptor stably expressed in CHO-K1 cells; format: cell-based
T2 sequence (P32238 whole entry): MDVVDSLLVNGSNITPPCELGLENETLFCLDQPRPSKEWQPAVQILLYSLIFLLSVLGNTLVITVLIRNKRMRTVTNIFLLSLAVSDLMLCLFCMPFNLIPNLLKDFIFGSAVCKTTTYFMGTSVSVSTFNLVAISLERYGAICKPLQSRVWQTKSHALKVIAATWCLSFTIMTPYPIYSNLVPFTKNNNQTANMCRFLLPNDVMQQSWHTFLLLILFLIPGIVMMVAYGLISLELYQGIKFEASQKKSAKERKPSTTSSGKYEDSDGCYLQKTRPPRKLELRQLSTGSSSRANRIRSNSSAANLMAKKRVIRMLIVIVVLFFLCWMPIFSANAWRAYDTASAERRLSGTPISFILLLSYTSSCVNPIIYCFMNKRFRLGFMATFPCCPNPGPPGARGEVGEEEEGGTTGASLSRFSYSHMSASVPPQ

Cavia porcellus [9] = species: Cavia porcellus; test: Percent contraction of the guinea pig gall bladder uM; Inactive; format: functional; procedure, shortened: as §2
Cavia porcellus [10] = species: Cavia porcellus; test: Antagonist affinity (pKB) against contraction of guinea pig gall bladder measured at a dose 30 uM; format: functional
Rattus norvegicus [11] = test: Maximal response of the rat to anorectic potency 30 min after intraperitoneal administration (0.5 uM/Kg); format: functional
Cavia porcellus [12] = species: Cavia porcellus; test: as §1; format: functional; procedure, shortened: as §2
Cavia porcellus [13] = species: Cavia porcellus; test: Guinea pig gall bladder contraction by the compound at concentration 1 uM in the presence of MK329; format: functional
Cavia porcellus [14] = species: Cavia porcellus; test: Guinea pig gall bladder contraction by the compound at concentration 1 uM in the absence of MK329; format: functional; procedure, shortened: as §2

CC(C)N(C(=O)CN1C(=O)C(NC(=O)Nc2ccccc2)C(=O)N(c2ccccc2)c2ccccc21)c1ccc(O)cc1 (configuration not stated)
Activity (Cavia porcellus [1]): 81%
GPGB tension (Cavia porcellus [2]): 0 g
GPGB tension (Cavia porcellus [3]): 2.25 g
Reversal (Cavia porcellus [4]): 100%
ED50 (Rattus norvegicus [5]): 0.05 µmol/kg
Max response (Rattus norvegicus [6]): 74%
IC50 [7]: 15.8 nM
IC50 [8]: 39.8 nM

O=C(Nc1ccccc1)NC1C(=O)N(CC(=O)N(CCNC(=O)OCc2ccccc2)c2ccccc2)c2ccccc2N(c2ccccc2)C1=O (configuration not stated)
Activity (Cavia porcellus [9]): inactive

CCN(CC)C(=O)CN1C(=O)C(NC(=O)Nc2ccccc2)C(=O)N(c2ccccc2)c2ccccc21 (configuration not stated)
Activity (Cavia porcellus [1]): 38%

CCOC(=O)CN(C(=O)CN1C(=O)C(NC(=O)Nc2ccccc2)C(=O)N(c2ccccc2)c2ccccc21)c1ccccc1 (configuration not stated)
Activity (Cavia porcellus [1]): 16%

CC(C)N(C(=O)CN1C(=O)C(NC(=O)Nc2ccccc2)C(=O)N(c2ccccc2)c2ccccc21)C(C)C (configuration not stated)
Activity (Cavia porcellus [1]): 21%

O=C(O)CN(C(=O)CN1C(=O)C(NC(=O)Nc2ccccc2)C(=O)N(c2ccccc2)c2ccccc21)c1ccccc1 (configuration not stated)
pKB (Cavia porcellus [10]): 6.33
Activity (Cavia porcellus [9]): inactive

O=C(CN1C(=O)C(NC(=O)Nc2ccccc2)C(=O)N(c2ccccc2)c2ccccc21)Nc1ccccc1 (configuration not stated)
pKB (Cavia porcellus [10]): 6.33
Activity (Cavia porcellus [9]): inactive

N#CCCN(C(=O)CN1C(=O)C(NC(=O)Nc2ccccc2)C(=O)N(c2ccccc2)c2ccccc21)c1ccccc1 (configuration not stated)
Activity (Cavia porcellus [1]): 32%

CSCC[C@H](NC(=O)[C@H](Cc1ccc(OS(=O)(=O)O)cc1)NC(=O)[C@@H](N)CC(=O)O)C(=O)NCC(=O)N[C@@H](Cc1c[nH]c2ccccc12)C(=O)N[C@@H](CCSC)C(=O)N[C@@H](CC(=O)O)C(=O)N[C@@H](Cc1ccccc1)C(N)=O [SINCALIDE]
ED50 (Rattus norvegicus [5]): 0.03 µmol/kg
Max response (Rattus norvegicus [11]): 96%

COc1ccc(N(C(=O)CN2C(=O)C(NC(=O)Nc3ccccc3)C(=O)N(c3ccccc3)c3ccccc32)C(C)C)cc1 (configuration not stated)
Activity (Cavia porcellus [1]): 93%
GPGB tension (Cavia porcellus [2]): 0.2 g
GPGB tension (Cavia porcellus [3]): 2.88 g
Reversal (Cavia porcellus [4]): 107%
ED50 (Rattus norvegicus [5]): 0.07 µmol/kg
Max response (Rattus norvegicus [6]): 62%
IC50 [7]: 50.1 nM
IC50 [8]: 79.4 nM
Activity (Cavia porcellus [12]): 82%

CC(C)N(C(=O)CN1C(=O)C(NC(=O)Nc2ccccc2)C(=O)N(c2ccccc2)c2ccccc21)c1ccc(F)cc1 (configuration not stated)
Reversal (Cavia porcellus [4]): 116%
ED50 (Rattus norvegicus [5]): 0.2 µmol/kg
GPGB tension (Cavia porcellus [13]): 0.34 g
Max response (Rattus norvegicus [6]): 56%
IC50 [7]: 31.6 nM
IC50 [8]: 100 nM
Activity (Cavia porcellus [12]): 53%
GPGB tension (Cavia porcellus [14]): 2.14 g

CC(C)N(Cc1ccccc1)C(=O)CN1C(=O)C(NC(=O)Nc2ccccc2)C(=O)N(c2ccccc2)c2ccccc21 (configuration not stated)
Activity (Cavia porcellus [1]): 34%

CCCN(C(=O)CN1C(=O)C(NC(=O)Nc2ccccc2)C(=O)N(c2ccccc2)c2ccccc21)c1ccccc1 (configuration not stated)
Activity (Cavia porcellus [1]): 50%

NCCN(C(=O)CN1C(=O)C(NC(=O)Nc2ccccc2)C(=O)N(c2ccccc2)c2ccccc21)c1ccccc1 (configuration not stated)
pKB (Cavia porcellus [10]): 5.88
Activity (Cavia porcellus [1]): 7%

CC(C)N(C(=O)CN1C(=O)C(NC(=O)Nc2ccccc2)C(=O)N(c2ccccc2)c2ccccc21)c1ccc(N2CCOCC2)cc1 (configuration not stated)
Reversal (Cavia porcellus [4]): 123%
ED50 (Rattus norvegicus [5]): 0.2 µmol/kg
GPGB tension (Cavia porcellus [13]): 0.43 g
Max response (Rattus norvegicus [6]): 26%
IC50 [7]: 158 nM
Activity (Cavia porcellus [12]): 74%
GPGB tension (Cavia porcellus [14]): 1.88 g

O=C(Nc1ccccc1)NC1C(=O)N(CC(=O)N(c2ccccc2)C2CCCCC2)c2ccccc2N(c2ccccc2)C1=O (configuration not stated)
Activity (Cavia porcellus [1]): 26%

CCCCN(C(=O)CN1C(=O)C(NC(=O)Nc2ccccc2)C(=O)N(c2ccccc2)c2ccccc21)c1ccccc1 (configuration not stated)
Activity (Cavia porcellus [1]): 27%

CC(C)N(C(=O)CN1C(=O)C(NC(=O)Nc2ccccc2)C(=O)N(c2ccccc2)c2ccccc21)c1ccccc1 (configuration not stated)
Activity (Cavia porcellus [1]): 86%
GPGB tension (Cavia porcellus [2]): 0.43 g
GPGB tension (Cavia porcellus [3]): 2.53 g
Reversal (Cavia porcellus [4]): 117%
ED50 (Rattus norvegicus [5]): 0.95 µmol/kg
Max response (Rattus norvegicus [6]): 48%

CN(C(=O)CN1C(=O)C(NC(=O)Nc2ccccc2)C(=O)N(c2ccccc2)c2ccccc21)c1ccccc1 (configuration not stated)
pKB (Cavia porcellus [10]): 6.27
Activity (Cavia porcellus [9]): inactive

CC(C)N(C(=O)CN1C(=O)C(NC(=O)Nc2ccccc2)C(=O)N(c2ccccc2)c2ccccc21)c1ccc(C(=O)O)cc1 (configuration not stated)
pKB (Cavia porcellus [10]): 6.14
Activity (Cavia porcellus [1]): 10%
IC50 [7]: 39.8 nM
IC50 [8]: 2510 nM

CC(C)N(C(=O)CN1C(=O)C(NC(=O)Nc2ccccc2)C(=O)N(c2ccccc2)c2ccccc21)c1ccc(N(C)C)cc1.O=C(O)C(F)(F)F (configuration not stated)
Activity (Cavia porcellus [1]): 75%
Reversal (Cavia porcellus [4]): 100%
ED50 (Rattus norvegicus [5]): 0.09 µmol/kg
GPGB tension (Cavia porcellus [13]): 0.01 g
Max response (Rattus norvegicus [6]): 54%
IC50 [7]: 251 nM
IC50 [8]: 63.1 nM
Activity (Cavia porcellus [12]): 46%
GPGB tension (Cavia porcellus [14]): 2.55 g

CCN(C(=O)CN1C(=O)C(NC(=O)Nc2ccccc2)C(=O)N(c2ccccc2)c2ccccc21)c1ccccc1 (configuration not stated)
Activity (Cavia porcellus [1]): 66%

O=C(Nc1ccccc1)NC1C(=O)N(CC(=O)N(c2ccccc2)c2ccccc2)c2ccccc2N(c2ccccc2)C1=O (configuration not stated)
Activity (Cavia porcellus [1]): 43%
